In ChEMBL document CHEMBL4513216, “Probing the Open Global Health Chemical Diversity Library for Multistage-Active Starting Points for Next-Generation Antimalarials” (ACS Infect Dis, 2020):

Experiment: Toxicity liver stage against HepG2, at 10uM
Format: cell-based
Set-up: test concentration 10 uM, cell line HepG2-A16-CD81EGFP
Conditions: human, HepG2-A16-CD81EGFP cells; read-out: INHIBITION
Procedure, shortened: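 Uninfected HepG2-A16-CD81EGFP cells, 3 × 10^3 per well, 1536-well, plated on prespotted compound at 10 μM final, parasite-free screening media added to match infected plates; puromycin 10 μM positive, DMSO 0.5% negative; run in parallel with 48 h PbLuc assay at 37 °C, 5% CO2; viability by CellTiter-Glo luminescence, normalized to controls.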

Row | Structure (SMILES) | cytotoxicity at 10 µM [%]
1 | CC(C)(C)c1cn(C[C@H]2CC3CCN2C[C@@H]3C(=O)N2CCOCC2)nn1 (some centres not stated) | -3.37
2 | COC1CN(CCO)S(=O)(=O)c2ccccc21 (configuration not stated) | 3.54
3 | O=C(NC1CC1)c1nc(COc2ccc3c(c2)OCO3)no1 | 3.97
4 | COC(=O)N1CCC(CNC(=O)C2CCN(S(C)(=O)=O)CC2)CC1 | -2.72
5 | Cc1cc(C(=O)NCC(Cc2cccc(F)c2)N2CCCCC2=O)no1 (configuration not stated) | 2.68
6 | CC(C)S(=O)(=O)NCC(Cc1cccc(F)c1)N1CCNC1=O (configuration not stated) | -1
7 | CC(=O)c1ccc(S(=O)(=O)NCC2CCN(c3cnccn3)CC2)cc1 | 0.723
8 | N#Cc1ccc2c(c1)CN(C(=O)C1CC=CC1)C2c1cnco1 (configuration not stated) | -0.0499
9 | O=C(NC1CCCC1)NC1CCc2[nH]c(=O)ccc2C1 (configuration not stated) | 7.91
10 | CN1CCc2c(C#N)c(NCCN3CCOCC3)n3cnnc3c2C1 | -2.84
11 | N#Cc1cc(C#N)c(SCC(=O)Nc2ccc(F)cc2)nc1N | -0.506
12 | O=C(c1cccc(-n2cnnc2)c1)N1C[C@@H](O)[C@H](N2CCOCC2)C1 | 2.26
13 | COCCNc1ccc(CC2CCCN(C3CCCC3)C2)nn1 (configuration not stated) | 3.07
14 | Cc1nc(N)cc(C2CN(C(=O)c3cscn3)CCO2)n1 (configuration not stated) | 7.03
15 | c1cc(-c2cncc(C3CCNCC3)n2)n[nH]1 | 3.42
16 | O=C(c1ccc2c(c1)OCO2)N1CCC(C(=O)O)(c2ccccc2)CC1 | 7.33
17 | O=C1NC2(Cc3ccccc31)CN(CC1CCOCC1)C2 | 14
18 | Cc1cc(C2CCCN2C(=O)COc2ccc(CC#N)cc2)on1 (configuration not stated) | -49.6
19 | CCN(Cc1cccc(C(N)=O)c1)c1ccccc1 | 2.91
20 | COc1ccc2c(c1)OCC(CNC1CCc3ncnn3C1)=C2 (configuration not stated) | 4.4
21 | Cc1noc(C)c1CS(=O)(=O)CC(=O)NCCc1ccccc1 | -5.83

Row | Structure (SMILES) | cytotoxicity at 10 µM [%]
22 | CC(C)n1nc2c(cc1=O)CN(c1nc3ccccc3s1)CC2 | -1.99
23 | CC(=O)N(Cc1ncc(C)o1)C1CCN(Cc2nnc(C3CC3)o2)C1 (configuration not stated) | 5.08
24 | CC(C)n1c(C2CCCN(CC(=O)NC3CC3)C2)nc2ccccc21 (configuration not stated) | -5.54
25 | CSc1ccc(C(CNC(C)=O)N2CCc3sccc3C2)cc1 (configuration not stated) | 6.84
26 | c1ccc(-n2nnnc2CNCc2ccc3c(c2)OCCO3)cc1 | 9.35
27 | CCC(C(=O)NCC1CCN(c2ccncc2)CC1)N(C)C (configuration not stated) | 15
28 | Cc1cccc(C2CCCN2Cc2nc(N)nc(N(C)C)n2)c1C (configuration not stated) | -12.5
29 | Cc1nc(NC(=O)NC(CS(C)(=O)=O)c2ccccc2)sc1C (configuration not stated) | -1.32
30 | CN1CCN(c2ccc(Cl)cc2NC(=O)c2ccco2)CC1 | -2.14
31 | CN1CCN(c2ccccc2NC(=O)NCCc2ccc(O)cc2)CC1 | -0.37
32 | CC(=O)c1cccc(S(=O)(=O)N2CCC(c3n[nH]c(C)n3)CC2)c1 | -5.83
33 | COc1cncc(N2CCN(Cc3cccn3C)CC2)n1 | 6.09
34 | COc1cccc(CC2CCCN2CC(N)=O)c1 (configuration not stated) | -55.6
35 | CCN(CCC(=O)OC)S(=O)(=O)c1cnc2c(c1)c(C)nn2C | -15.2
36 | COCCN1CCC(c2nc3ccccc3[nH]2)CC1 | 0.575
37 | CCCn1nnnc1CN(c1ccc(C)cc1)C(C)C | 4.15
38 | Cc1cc(CN2CCc3nn(C(C)C)c(=O)cc3C2)no1 | -13.8
39 | Cc1cc(CNC(=O)NC(C)c2ccc(N3CCOCC3)cc2)no1 (configuration not stated) | -17.4
40 | O=C(NCC1CC1)C1CN(C(=O)NC2CCCC2)Cc2cncn2C1 (configuration not stated) | -106
41 | O=C(Nc1ccccc1)c1cc2n(n1)CCCN(C(=O)N1CCCC1)C2 | -70.3
42 | CCc1noc(C2CC(=O)N(CCN(C)C)C2)n1 (configuration not stated) | -10.1

Row | Structure (SMILES) | cytotoxicity at 10 µM [%]
43 | CC(C)N(Cc1c[nH]nc1-c1ccc2c(c1)OCO2)Cc1nccn1C | -7.8
44 | CC(C)c1cc(C(=O)N2CCNCC2C(=O)NCc2ccncc2)on1 (configuration not stated) | -7.6
45 | O=C(C(c1ccc(F)cc1)N1CCCCC1)N1CCn2cncc2C1 (configuration not stated) | -0.628
46 | CCOc1ncccc1-c1cc2c(cc1C(N)=O)OCO2 | -0.421
47 | O=C(Cn1cccn1)N1CCC(Cn2cc(-c3ccsc3)nn2)CC1 | -0.554
48 | CC(=O)N[C@@H]1Cc2ccccc2[C@H]1Nc1cc(C2CC2)ncn1 | -45.2
49 | CC(Cn1cccn1)n1cnc2ccc(F)cc2c1=O (configuration not stated) | 0.956
50 | CCc1ccc(CN(C)Cc2nc(-c3cnccn3)no2)nc1 | 3.57
51 | Cn1ncc2c(N3CCS(=O)(=O)CC3)nc(-c3cccnc3)nc21 | 4.38
52 | CCc1nnc(CN(C)Cc2cccc(C(=O)Nc3ccnn3C)c2)o1 | -3.7
53 | COC[C@@]12CC[C@@H](N3CCOCC3)C[C@H]1CCN(c1ncccc1F)C2 | -3.47
54 | COCC(Nc1nc(N(C)C)nc2c1CCNCC2)c1ccccn1 (configuration not stated) | 1.58
55 | CN1CCC(n2nc(Cc3cccc(Cl)c3)nc2Cn2ccnc2)CC1 | 10.8
56 | O=C(NC1CCCN(CCCc2ccccc2)C1)c1ccc(Cl)s1 (configuration not stated) | 57.5
57 | CCC[C@@H]1CN(Cc2cc3c(cc2OC)OCO3)C[C@H]1C(=O)O | -2.7
58 | CSc1ccc(C(C(=O)O)N2CCCC2)cc1 (configuration not stated) | 1.16
59 | CNC(=O)C1(N(C)CCc2ccccc2)Cc2ccccc2C1 | 11.5
60 | Cc1cc(NCCCc2c(C)noc2C)nc(N)n1 | 12
61 | c1ccc(CCCn2cc(-c3nc(CN4CCOCC4)no3)nn2)cc1 | 2.14
62 | Cc1ccc(C(=O)N2CCC3(CC2)c2ccccc2[C@@H](N)[C@@H]3O)cc1F | -0.685
63 | O=C(O)c1ccnc(-c2ccnc(COc3cccc(F)c3)n2)c1 | -2.31

Row | Structure (SMILES) | cytotoxicity at 10 µM [%]
64 | CNc1nc(C(=O)N2CCN(c3cc(C)nc(C)c3)CC2)cs1 | 3.78
65 | Cc1cc2cc(C(=O)N3CCN(CCO)[C@@H]4CS(=O)(=O)C[C@@H]43)ccc2o1 | -0.357
66 | CC1CCN(CC2(O)CCCN(Cc3cccc(F)c3F)C2=O)CC1 (configuration not stated) | 0.801
67 | COc1cccc(-c2ncc(CN3CCOCC(O)C3)s2)c1 (configuration not stated) | -7.19
68 | CN(C)Cc1cn(CC2CCCN(c3nccc4occc34)C2)nn1 (configuration not stated) | -9.67
69 | CCC(C(=O)NCc1cccnc1)N(c1cccc(C)c1)S(C)(=O)=O (configuration not stated) | 2.57
70 | Cc1cc(C)nc(N2CCC(NCCSc3nnnn3C)CC2)n1 | -6.88
71 | COCC(=O)NCc1cccnc1-n1cnc2ccccc21 | -2.8
72 | CN(Cc1cnn(C)c1)C(=O)NCc1cc(Br)cs1 | -10.1
73 | CCSc1ccc(NC(=O)N2CCCC2c2ccncc2)cn1 (configuration not stated) | -8.88
74 | Cc1nc(Nc2cnccn2)cc(C2CCCN2)n1 (configuration not stated) | -9.46
75 | COc1ccc(CNC(=O)N2CCN(CC(O)C3CC3)CC2)cc1 (configuration not stated) | 7.11
76 | Cn1cc(N2C[C@@H]3CN(Cc4ccccn4)C[C@@H]3C2=O)cn1 | -95.6
77 | Cc1cnccc1-c1cnn(CCNC(=O)c2ccccn2)c1C1CC1 | 56.3
78 | Cc1csc(CN2CCC[C@]3(C[C@H](Oc4ccccn4)CO3)C2)n1 | -14
79 | Cc1cc(N(C)C)nc(C2CCNC2)n1 (configuration not stated) | 0.812
80 | Cc1ccc(N2CC[C@H]3OCC[C@@]3(C(=O)NC(C)C)C2)nn1 | -11.7
81 | Cn1cccc1C(=O)N[C@H]1CN(Cc2ccoc2)[C@@H]2CCCO[C@H]12 | -88.7
82 | CNCc1cc(F)ccc1Oc1ccc(Cl)cc1 | -8.74
